Assays:
[1] = Stability in fasted state simulated gastric fluid assessed as parent compound remaining in absence of pepsin after 2 hrs; assay type: ADME, tissue-based, Stomach; conditions: fasted state simulated gastric fluid without pepsin; read-out: Stability
Outline: (§1)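 Compound incubated for 120 min in fasted- or fed-state simulated gastric fluid, in simulated gastric fluid, or in buffer sGF (sGF prepared without pepsin), with water as reference medium. Remaining compound is expressed as percent of the t=0 concentration, as the mean of triplicates ± SD.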

[2] = Stability in fed state simulated gastric fluid assessed as parent compound remaining in absence of pepsin after 2 hrs; assay type: ADME, tissue-based, Stomach; conditions: fed state simulated gastric fluid without pepsin; read-out: Stability; outline: as §1
[3] = Stability in simulated gastric fluid assessed as parent compound remaining in absence of pepsin after 2 hrs; assay type: ADME, tissue-based, Stomach; conditions: simulated gastric fluid without pepsin; read-out: Stability; outline: as §1
[4] = Stability in buffer simulated gastric fluid assessed as parent compound remaining in absence of pepsin after 2 hrs; assay type: ADME, tissue-based, Stomach; conditions: buffer simulated gastric fluid without pepsin; read-out: Stability; outline: as §1
[5] = Stability in water assessed as parent compound remaining in absence of pepsin after 2 hrs; assay type: physicochemical; conditions: read-out: Stability; outline: as §1
[6] = Stability in fasted state simulated gastric fluid assessed as parent compound remaining in absence of pancreatin after 2 hrs; assay type: ADME, tissue-based, Stomach; conditions: fasted state simulated gastric fluid without pancreatin; read-out: Stability
[7] = Stability in fed state simulated gastric fluid assessed as parent compound remaining in absence of pancreatin after 2 hrs; assay type: ADME, tissue-based, Stomach; conditions: fed state simulated gastric fluid without pancreatin; read-out: Stability
[8] = Stability in simulated gastric fluid assessed as parent compound remaining in absence of pancreatin after 2 hrs; assay type: ADME, tissue-based, Stomach; conditions: simulated gastric fluid without pancreatin; read-out: Stability
[9] = Stability in water assessed as parent compound remaining in absence of pancreatin after 2 hrs; assay type: physicochemical; conditions: read-out: Stability
Mus musculus [10] = test: Cmax in C3H/HeN mouse assessed as compound 4 level at 10 mg/kg, po administered as single dose by LC-MS method; assay type: ADME, organism-based; set-up: dose 10 mg/kg, route oral; conditions: in vivo
Outline: (§2)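 Single oral dose given to female C3H/HeN mice. Active principle was measured in urine over 0–24 h, and Cmax, Tmax and urine AUC0–24 were derived from the concentration profiles. The 7.7 mg/kg dose was given as a suspension. Values are means with SD for groups of three mice, or five at 7.7 mg/kg.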

Mus musculus [11] = test: Tmax in C3H/HeN mouse assessed as compound 4 level at 10 mg/kg, po administered as single dose by LC-MS method; assay type: ADME, organism-based; conditions: in vivo; outline: as §2
[12] = AUC (0 to 24 hrs) in C3H/HeN mouse urine assessed as compound 4 level at 10 mg/kg, po administered as single dose by LC-MS method; assay type: ADME, organism-based; set-up: dose 10 mg/kg, time < 24 hr, route oral; conditions: in vivo; outline: as §2
[13] = Thermodynamic solubility of the compound in 50 mM pH 6.5 phosphate buffer by LC-MS method; assay type: physicochemical; conditions: read-out: Therm_solubility
Outline: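 Thermodynamic solubility determined in phosphate buffer (50 mM, pH 6.5).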

[14] = Stability of the compound assessed as half life for human Caco2 cells phosphatase mediated compound hydrolysis at 62.5 uM by LC-MS method; assay type: ADME, cell-based; conditions: Caco-2 cells
Outline: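 Prodrug in Dulbecco's Modified Eagle's Medium (62.5 µM) applied to the apical chamber of the Caco-2 system. Unchanged prodrug was monitored by LC-MS, and t1/2 was calculated from remaining prodrug concentration versus incubation time.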

[15] = Stability in buffer simulated gastric fluid assessed as parent compound remaining in absence of pepsin after 2 hrs; conditions: buffer simulated gastric fluid without pepsin
[16] = Drug metabolism in human Caco2 cells assessed as active parent compound level in basolateral side at 62.5 uM applied at apical compartment measured after 60 mins by LC-MS method; assay type: ADME, cell-based; conditions: caco-2, 1 h
Outline: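 Caco-2 monolayer. Test article in Dulbecco's Modified Eagle's Medium at 62.5 µM was applied to the apical chamber. After 60 min, the active principle that had accumulated in the basal receiver chamber was quantified.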

Mus musculus [17] = test: Cmax in C3H/HeN mouse assessed as compound 5 level at 10 mg/kg, po administered as single dose by LC-MS method; assay type: ADME, organism-based; set-up: dose 10 mg/kg, route oral; conditions: in vivo; outline: as §2
Mus musculus [18] = test: Tmax in C3H/HeN mouse assessed as compound 5 level at 10 mg/kg, po administered as single dose by LC-MS method; assay type: ADME, organism-based; conditions: in vivo; outline: as §2
[19] = AUC (0 to 24 hrs) in C3H/HeN mouse urine assessed as compound 5 level at 10 mg/kg, po administered as single dose by LC-MS method; assay type: ADME, organism-based; set-up: time < 24 hr, dose 10 mg/kg, route oral; conditions: in vivo; outline: as §2

| SMILES | remaining at 2 h [1] [%] | remaining at 2 h [2] [%] | remaining at 2 h [3] [%] | remaining at 2 h [4] [%] | remaining at 2 h [5] [%] | remaining at 2 h [6] [%] | remaining at 2 h [7] [%] | remaining at 2 h [8] [%] | remaining at 2 h [9] [%] | solubility thermodynamic [13] [µg/mL] | half-life at 62.5 µM [14] [min] | remaining at 2 h [15] [%] | further results |
| --- | --- | --- | --- | --- | --- | --- | --- | --- | --- | --- | --- | --- | --- |
| N.N.O=P(O)(O)O[C@H]1[C@H](O)[C@H](O)[C@@H](Oc2ccc(-c3ccccc3)cc2)O[C@@H]1CO |  |  |  |  |  |  |  |  |  | 2700 | > 60 |  |  |
| N#Cc1ccc(-c2ccc(O[C@H]3O[C@H](COP(=O)([O-])[O-])[C@@H](O)[C@H](O)[C@@H]3O)c(Cl)c2)cc1.[Na+].[Na+] | > 80 | > 80 | > 80 | > 80 | > 80 | > 80 | > 80 | > 80 | > 80 | > 3000 | 48 | > 80 |  |
| N.N.O=P(O)(O)O[C@@H]1[C@@H](Oc2ccc(-c3ccccc3)cc2)O[C@H](CO)[C@@H](O)[C@@H]1O |  |  |  |  |  |  |  |  |  | > 3000 | 12 |  |  |
| N.N.O=[N+]([O-])c1ccc2c(c1)CCN2c1ccc(O[C@H]2O[C@H](COCOP(=O)(O)O)[C@@H](O)[C@H](O)[C@@H]2O)cc1 |  |  |  |  |  |  |  |  |  | > 3000 | 11 |  | Drug metabolism [16]: Dose-dependent effect; Cmax (Mus musculus [17]): 4500 ng/mL; Tmax (Mus musculus [18]): 180 min; AUC [19]: 24.6 µg·h/mL |
| N#Cc1ccc(-c2ccc(O[C@H]3O[C@H](CO)[C@@H](O)[C@H](OP(=O)([O-])[O-])[C@@H]3O)c(Cl)c2)cc1.[Na+].[Na+] |  |  |  |  |  |  |  |  |  | > 3000 | 12 |  | Drug metabolism [16]: Dose-dependent effect; Cmax (Mus musculus [10]): 40700 ng/mL; Tmax (Mus musculus [11]): 54 min; AUC [12]: 103.9 µg·h/mL |

Continued, in another order:

| remaining at 2 h [1] [%] | remaining at 2 h [2] [%] | remaining at 2 h [3] [%] | remaining at 2 h [4] [%] | remaining at 2 h [5] [%] | remaining at 2 h [6] [%] | remaining at 2 h [7] [%] | remaining at 2 h [8] [%] | remaining at 2 h [9] [%] | solubility thermodynamic [13] [µg/mL] | half-life at 62.5 µM [14] [min] | remaining at 2 h [15] [%] | SMILES | further results |
| --- | --- | --- | --- | --- | --- | --- | --- | --- | --- | --- | --- | --- | --- |
| > 80 | > 80 | > 80 | > 80 | > 80 | > 80 | > 80 | > 80 | > 80 | > 3000 | 43 | > 80 | N#Cc1ccc(-c2ccc(O[C@H]3O[C@H](CO)[C@@H](OP(=O)([O-])[O-])[C@H](O)[C@@H]3O)c(Cl)c2)cc1.[Na+].[Na+] | Cmax (Mus musculus [10]): 57000 ng/mL; Tmax (Mus musculus [11]): 26.4 min; AUC [12]: 226.4 µg·h/mL |
| > 80 | > 80 | > 80 | > 80 | > 80 | > 80 | > 80 | > 80 | > 80 | > 3000 | 13 | > 80 | N#Cc1ccc(-c2ccc(O[C@H]3O[C@H](CO)[C@@H](O)[C@H](O)[C@@H]3OP(=O)([O-])[O-])c(Cl)c2)cc1.[Na+].[Na+] |  |
|  |  |  |  |  |  |  |  |  | > 3000 | 13 |  | N.N.O=P(O)(O)O[C@@H]1[C@H](O)[C@@H](Oc2ccc(-c3ccccc3)cc2)O[C@H](CO)[C@H]1O |  |
|  |  |  |  |  |  |  |  |  | > 3000 | > 60 |  | N.N.O=P(O)(O)OC[C@H]1O[C@H](Oc2ccc(-c3ccccc3)cc2)[C@@H](O)[C@@H](O)[C@@H]1O |  |

Source: ChEMBL document CHEMBL3797146, “FimH Antagonists: Phosphate Prodrugs Improve Oral Bioavailability” (J Med Chem, 2016)
